Source: ChEMBL document CHEMBL4428050, “Design, Synthesis, and Biological Evaluation of Substituted Pyrimidines as Potential Phosphatidylinositol 3-Kinase (PI3K) Inhibitors” (J Med Chem, 2016)
Activity calls are given as the source filed them. The rule behind the calls is not given here.

How the values were obtained:
[1] = Inhibition of PI3K p110alpha/p85 (unknown origin) using PIP2/ATP as substrate after 1 hr by kinase glo luminescent assay; set-up: species or system Homo sapiens
Method in brief: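 PI3K p110α activity read by Kinase-Glo Plus luminescence. IC50 is the mean of triplicate measurements.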

[2] = test system: DU-145; assay: Antiproliferative activity against human DU145 cells after 72 hrs by CCK8 assay; type: functional, cell-based
[3] = test system: SGC-7901; assay: Antiproliferative activity against human SGC7901 cells after 72 hrs by CCK8 assay; type: functional, cell-based; conditions: SGC-7901, 72 h
[4] = test system: BGC-823; assay: Antiproliferative activity against human BGC823 cells after 72 hrs by CCK8 assay; type: functional, cell-based; conditions: Homo sapiens, BGC-823, 72 h
[5] = test system: A-431; assay: Antiproliferative activity against human A431 cells after 72 hrs by CCK8 assay; type: functional, cell-based
[6] = test system: PANC-1; assay: Antiproliferative activity against human PANC1 cells after 72 hrs by CCK8 assay; type: functional, cell-based
[7] = test system: NCI-N87; assay: Antiproliferative activity against human NCI-N87 cells after 72 hrs by CCK8 assay; type: functional, cell-based
[8] = test system: Huh-7; assay: Antiproliferative activity against human HuH7 cells after 72 hrs by CCK8 assay; type: functional, cell-based; conditions: Huh-7, 72 h
[9] = test system: K562; assay: Antiproliferative activity against human K562 cells after 72 hrs by CCK8 assay; type: functional, cell-based
[10] = test system: MCF7; assay: Antiproliferative activity against human MCF7 cells after 72 hrs by CCK8 assay; type: functional, cell-based
[11] = test system: HT-1080; assay: Antiproliferative activity against human HT1080 cells after 72 hrs by CCK8 assay; type: functional, cell-based; conditions: HT-1080, 72 h
[12] = test system: Bel-7402; assay: Antiproliferative activity against human Bel7402 cells after 72 hrs by CCK8 assay; type: functional, cell-based; conditions: Bel-7402, 72 h
[13] = test system: U-937; assay: Antiproliferative activity against human U937 cells after 72 hrs by CCK8 assay; type: functional, cell-based
[14] = test system: MOLT-4; assay: Antiproliferative activity against human MOLT4 cells after 72 hrs by CCK8 assay; type: functional, cell-based
[15] = test system: HeLa; assay: Antiproliferative activity against human HeLa cells after 72 hrs by CCK8 assay; type: functional, cell-based
[16] = test system: A549; assay: Antiproliferative activity against human A549 cells after 72 hrs by CCK8 assay; type: functional, cell-based
[17] = test system: SK-BR-3; assay: Antiproliferative activity against human SK-BR-3 cells after 72 hrs by CCK8 assay; type: functional, cell-based; conditions: SK-BR-3, 72 h
[18] = test system: PC-3; assay: Antiproliferative activity against human PC3 cells after 72 hrs by CCK8 assay; type: functional, cell-based; conditions: PC-3, 72 h
[19] = test system: MDA-MB-231; assay: Antiproliferative activity against human MDA-MB-231 cells by WST8 assay; type: functional, cell-based
[20] = test system: HL-60; assay: Antiproliferative activity against human HL60 cells after 72 hrs by CCK8 assay; type: functional, cell-based; conditions: HL-60, 72 h
[21] = organism: Homo sapiens; assay: Inhibition of PI3K in human U937 cells assessed as suppression of AKT phosphorylation at S473 after 24 hrs by Western blot analysis; type: cell-based

Row | Compound | IC50 [1] [nM] | IC50 ([2]; Homo sapiens, DU-145, 72 h) [µM] | IC50 [3] [nM] | IC50 [4] [µM] | IC50 ([5]; Homo sapiens, A-431, 72 h) [nM] | IC50 ([6]; Homo sapiens, PANC-1, 72 h) [µM] | IC50 [8] [nM] | IC50 ([9]; Homo sapiens, K562, 72 h) [nM] | IC50 ([10]; Homo sapiens, MCF7, 72 h) [µM] | IC50 [11] [nM] | IC50 [12] [nM] | IC50 ([13]; Homo sapiens, U-937, 72 h) [nM] | IC50 ([14]; Homo sapiens, MOLT-4, 72 h) [nM] | IC50 ([15]; Homo sapiens, HeLa, 72 h) [nM] | IC50 ([16]; Homo sapiens, A549, 72 h) [µM] | further results
1 | C[C@@H]1CN(c2nc(-c3cnc(N)cc3C(F)(F)F)nc(N3C[C@H]4C[C@@H]3CO4)n2)C[C@H](C)O1 | 9530 |  |  |  |  |  |  |  |  |  |  |  |  |  |  | 
2 | C[C@@H]1CN(c2nc(-c3cnc(N)cc3C(F)(F)F)cc(N3CCOCC3)n2)C[C@H](C)O1 | 91 | 1.41 | 1240 | 1.41 | 2290 | 1.38 | 1210 | 2680 | 1.41 | 1980 | 1640 | 570 | 420 | 1810 | 1.89 | IC50 ([7]; Homo sapiens, NCI-N87, 72 h): 520 nM
3 | Nc1cc(C(F)(F)F)c(-c2cc(N3CCOCC3)nc(N3C[C@@H]4OCCO[C@@H]4C3)n2)cn1 | 117 | 4.81 | 3750 | 4.57 | 2550 | 3.67 | 4840 | 1750 | 4.95 | 4840 | 5820 | 1760 | 2510 | 4310 | 4.98 | IC50 ([7]; Homo sapiens, NCI-N87, 72 h): 1970 nM
4 | CC(/C=C/C(=O)NO)=C\[C@@H](C)C(=O)c1ccc(N(C)C)cc1 [TRICHOSTATIN] |  | 0.06 | 30 | 0.07 | 180 | 0.1 | 60 | 120 | 0.07 | 80 | 100 | 40 | 20 | 90 | 0.05 | IC50 [17]: 50 nM; IC50 ([7]; Homo sapiens, NCI-N87, 72 h): 60 nM
5 | Nc1cc(C(F)(F)F)c(-c2nc(N3CCOCC3)nc(N3C[C@H]4OCCO[C@@H]4C3)n2)cn1 | 68 |  |  |  |  |  |  |  |  |  |  |  |  |  |  | IC50 ([2]; du-145): 7.36 µM; IC50 [17]: 4270 nM; IC50 ([5]; a-431): 14100 nM; IC50 [18]: 5.63 µM; IC50 [19]: 15.1 µM; IC50 ([6]; panc-1): 9.04 µM; IC50 ([7]; nci-n87): 3900 nM; IC50 ([9]; k562): 24600 nM; IC50 ([10]; mcf7): 7.32 µM; IC50 [20]: 2700 nM; IC50 ([13]; u-937): 4030 nM; IC50 ([14]; molt-4): 2280 nM; IC50 ([15]; hela): > 100000 nM; IC50 ([16]; a549): 8.01 µM
6 | Nc1cc(C(F)(F)F)c(-c2nc(N3CCOCC3)nc(N3C[C@H]4OCCO[C@@H]4C3)n2)cn1 (racemic) | 32 |  | 4460 | 9.57 | > 10000 | 6.23 | 5660 |  | 8.15 | 10000 | 5900 | 3050 | 1210 |  | 4.03 | IC50 ([2]; du-145): 3.3 µM; IC50 ([7]; nci-n87): 770 nM; IC50 ([9]; k562): > 10000 nM; IC50 ([15]; hela): > 10000 nM
7 | Nc1cc(C(F)(F)F)c(-c2ccc3c(N4CCOCC4)nc(N4CCOCC4)nc3c2)cn1 | > 10000 |  |  |  |  |  |  |  |  |  |  |  |  |  |  | 
8 | C[C@@H]1CN(c2cc(-c3cnc(N)cc3C(F)(F)F)nc(N3CCOCC3)n2)C[C@H](C)O1 | 224 |  |  |  |  |  |  |  |  |  |  |  |  |  |  | 
9 | Nc1cc(C(F)(F)F)c(-c2cc(N3CCOCC3)nc(N3C[C@@H]4OCCO[C@H]4C3)n2)cn1 (racemic) |  |  |  |  |  |  |  |  |  |  |  |  |  |  |  | inhibition [21]: Active
10 | Nc1cc(C(F)(F)F)c(-c2cc(N3CCOCC3)nc(NCCN3CCOCC3)n2)cn1 | 568 |  |  |  |  |  |  |  |  |  |  |  |  |  |  | 
11 | Nc1cc(C(F)(F)F)c(-c2cc(N3CCOCC3)nc(N3C[C@H]4C[C@@H]3CO4)n2)cn1 | 60 | 2.38 | 2300 | 2.44 | 1790 | 2.78 | 2930 | 2400 | 2.54 | 2720 | 2790 | 720 | 1140 | 1760 | 3.05 | IC50 ([7]; Homo sapiens, NCI-N87, 72 h): 1410 nM
12 | C[C@@H]1CN(c2nc(-c3cnc(N)cc3C(F)(F)F)nc(N3C[C@@H]4OCCO[C@@H]4C3)n2)C[C@H](C)O1 | > 10000 |  |  |  |  |  |  |  |  |  |  |  |  |  |  | 
13 | CS(=O)(=O)N1CCN(c2nc(-c3cnc(N)cc3C(F)(F)F)cc(N3CCOCC3)n2)CC1 | 23 | 6.56 |  | 3.64 |  |  |  | 3640 | 4.39 |  |  | 1990 | 1110 | 4040 | 2.95 | IC50 [17]: 1590 nM
14 | C[C@@H]1CN(c2nc(-c3cnc(N)cc3C(F)(F)F)nc(N3C[C@@H](C)O[C@@H](C)C3)n2)C[C@H](C)O1 | > 10000 |  |  |  |  |  |  |  |  |  |  |  |  |  |  | 
